From PubChem
NPY1 pot ag: potentiators or agonists of human neuropeptide Y receptor Y1 | P25929 | NPY-Y1 expressing cells, potentiator/agonist activation | activation, % at 3.6 µM | 220,000 compounds, 0.37% hits; in the data active = activation above about 33%, passing the limit was not always enough;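 also: cells stimulated with NPY at EC10 then isoproterenol at EC100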
NPY-Y2 PAM-ag: human NPY-Y2 potentiation or agonism, primary screen; P49146; 220,000 compounds, 0.45% hits; cells expressing NPY-Y2, potentiator/agonist read-out; activation, % at 3.6 µM; in the data active = activation above about 27%;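 also: cells stimulated with NPY near EC25 plus isoproterenol at EC100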
EP2 antag: inhibitors of human EP2 prostaglandin E2 receptor. 260,000 compounds, 0.52% hits. P43116. C6 glioma cells expressing human EP2, cAMP TR-FRET; cells stimulated with saturating PGE2. inhibition, % at 25 µM;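 active = percent inhibition above 40 after rounding to a whole number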;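 also: rat C6 glioma host cells with rolipram phosphodiesterase inhibitor present; the protocol text gives 20 µM as final concentration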
Target sequence (P43116 whole entry, looked up): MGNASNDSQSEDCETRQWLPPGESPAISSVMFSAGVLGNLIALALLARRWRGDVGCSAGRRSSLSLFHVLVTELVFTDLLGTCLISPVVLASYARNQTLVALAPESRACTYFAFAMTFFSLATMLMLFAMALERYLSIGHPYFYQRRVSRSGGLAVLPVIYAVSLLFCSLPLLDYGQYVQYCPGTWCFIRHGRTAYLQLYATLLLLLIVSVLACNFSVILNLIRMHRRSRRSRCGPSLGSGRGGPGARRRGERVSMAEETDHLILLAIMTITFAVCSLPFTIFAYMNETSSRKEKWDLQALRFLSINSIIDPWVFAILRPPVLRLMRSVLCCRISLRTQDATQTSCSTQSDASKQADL
NPY-Y1 antag: NPY-Y1 (human) receptor antagonism | AID 1040 | 200,000 compounds, 1% hits | P25929 | inhibition, % at 3.6 µM | HEK293-CNG Y1 cells, membrane potential fluorescence; NPY at EC95, then isoproterenol;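 active = inhibition above the campaign mean inhibition of all tested compounds plus 3 SD, cut at about 20% in these data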
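Material: Y1- and CNG-channel-expressing HEK293 cells / Probe or stimulus: NPY 25 nM then isoproterenol 1 µM plus Ro 20-1724 25 µM / Doses: 3.6 µM single dose, DMSO 0.4% / Schedule: compound incubation 1 h at room temperature, readout 45 min post-stimulation / Signal: membrane potential fluorescence / Benchmarks: isoproterenol-only wells as full block versus NPY-plus-isoproterenol wells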
EP2 mod: modulators of human EP2 prostaglandin E2 receptor; P43116; EP2-expressing cells, cAMP HTRF FRET, PGE2 co-stimulation; induction, % at 25 µM; 260,000 compounds, 0.83% hits; AID 940;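 active = compounds whose cAMP rise, as percent of the full-agonist control response, exceeds 60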;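 also: rat C6 glioma line stably carrying human EP2 under a CMV promoter; the protocol text gives 20 µM as final concentration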
NPY-Y2 antag: blocks the human neuropeptide Y Y2 receptor; inhibition, % at 2.7 µM; 140,000 compounds, 0.99% hits; NPY-Y2 expressing cells, antagonist mode; AID 793; in the data active = inhibition above about 17%
EP2 cAMP induct: human EP2 receptor cAMP induction, negative in counter-screens. C6 glioma EP2 cells, cAMP HTRF induction; plus low (about EC15) PGE2 agonist. calls only at 20 µM (by protocol). 1,300 compounds, 47% hits. shares compounds with EP2 mod;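 active = cAMP induction above 50% in the main assay while under 30% in all four parallel counter assays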;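 also: rat C6 glioma cells stably expressing human EP2 receptor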
Hits are given with their value; 0 = inactive; - = not tested or not shown; + = active, no number; ! = not active in a repeat. In the library only some 2.8% were active in any assay of this set; here they are far more common.

SMILES	NPY1 pot ag	NPY-Y2 PAM-ag	EP2 antag	NPY-Y1 antag	EP2 mod	NPY-Y2 antag	EP2 cAMP induct
COCCn1c2ccccc2n2c(=O)n(CC(=O)NC3CCCC3)nc12	-	-	0	-	0	-	-
NNC(=O)C1=NOC2COC3(CCN(c4ncccn4)CC3)OCC12 (centres undefined)	0	0	0	0	0	-	-
CN(Cc1ccccc1)CC(O)COc1ccc(CNCc2cccnc2)cc1 (centres undefined)	0	0	0	0	0	-	-
CCCn1c(-c2cccs2)nc2c1c(=O)[nH]c(=O)n2Cc1ccccc1	0	0	0	0	72.2	-	+
CC1Cc2ccccc2N1C(=O)CSc1nnc(-c2cccnc2)n1C (centres undefined)	-	-	0	-	0	-	-
CCCOP(=O)(OCCC)C(Nc1cccc(C(F)(F)F)c1)c1ccc(C)cc1 (centres undefined)	0	0	0	0	68.1	0	0
Cc1ccc(NCc2ccccc2OCc2ccccc2F)cc1	0	0	0	0	76.4	0	0
Cc1nc(C)n(CCNC(=O)C2ON=C(c3ccc(F)cc3)C2C)n1 (centres undefined)	-	-	0	-	0	-	-
Cc1ccc(-c2nn(-c3ccccc3)cc2CN(Cc2ccccc2)C(=O)c2ccco2)o1	0	0	0	0	79.6	0	+
CCOCc1nnc(NC(=O)CCCOc2ccc(Cl)cc2C)s1	-	-	0	-	0	-	-
C(=Nc1ccc2c(c1)Cc1ccccc1-2)c1ccccn1	-	-	0	-	0	-	-
COc1ccc(-c2nc(NC(C)=O)sc2-c2ccccc2)cc1	0	0	0	0	62.0	-	0
O=c1oc(-c2cccnc2)nn1Cc1ccccc1F	-	-	-	-	0	-	-
Cn1c(=O)c2c(nc(Oc3ccc4c(c3)OCO4)n2Cc2cccc3ccccc23)n(C)c1=O	-	-	0	-	0	-	-
CC(Oc1ccc(Cl)cc1Cl)C(=O)Nc1nnc(C(C)C)s1 (centres undefined)	-	-	0	-	0	-	-
COc1cc(C2NC(=O)NC(C)=C2C(=O)OC(C)C)ccc1O (centres undefined)	-	-	0	-	0	-	-
O=C1NC2(CCN(C(=O)Cn3ncc4ccccc4c3=O)CC2)Oc2ccccc21	-	-	-	-	0	-	-
CC(C)CCn1c(N2CCN(c3cccc(Cl)c3)CC2)nc2c1c(=O)[nH]c(=O)n2C	0	0	0	0	65.0	0	0
Cn1c(/C=C/N(Cc2ccccc2)c2ccccc2)c([N+](=O)[O-])c(=O)n(C)c1=O	0	0	0	0	67.8	-	+
Cc1ccc(-c2noc(=O)n2CC(=O)Nc2sc(C)c(C)c2C#N)cc1	-	-	0	-	0	-	-
Cc1ccc(C2CC(c3cccs3)=NN2C(=O)c2ccc(Br)o2)cc1 (centres undefined)	0	0	0	0	0	0	0
Cc1nn(Cc2ccccc2)c(C)c1NC(=O)CSc1n[nH]c(C)c1[N+](=O)[O-]	0	0	0	0	0	0	-
CCOC(=O)c1ccccc1NC(=O)C(C)Oc1ccccc1 (centres undefined)	0	0	0	0	0	0	+
CCOc1ccc(C(=O)Nc2ccccc2N2CCCC2)cc1	0	0	0	0	0	0	-
COc1cc(C(=O)Nc2cc(-c3nn4c(C)nnc4s3)ccc2C)cc(OC)c1OC	-	-	0	-	0	-	-
SMILES	NPY1 pot ag	NPY-Y2 PAM-ag	EP2 antag	NPY-Y1 antag	EP2 mod	NPY-Y2 antag	EP2 cAMP induct
Cn1c(N)c(C(=O)Nc2ccc3ccccc3c2)sc1=S	0	0	-	0	0	0	-
CCC(C)(C(=O)NC1CCCCC1)N(C(=O)C1CCC(=O)N1)c1ccccc1 (centres undefined)	0	0	0	0	66.5	0	0
O=C(c1ccccc1)C1CN(Cc2ccccc2)CCC1(O)c1ccccc1 (centres undefined)	0	0	0	0	76.0	-	0
O=c1[nH]c(SCc2cccc(Cl)c2)nc2c1CCCC2	0	0	0	0	66.0	0	0
CCCn1c(=O)[nH]c(=O)c2c1nc(-c1ccccc1OC(F)F)n2CCOC	0	0	0	0	84.4	0	0
COc1ccc(S(=O)(=O)N2CCSC2)cc1C	0	0	0	0	0	0	-
Cc1ccc(CSc2ncnc3c2cnn3Cc2ccccc2)cc1C	0	0	0	0	66.5	0	0
O=c1[nH]c(=S)c2c(n1-c1ccccc1)CCC2	0	0	0	0	82.4	0	0
COCCn1c(=N)c(C(=O)NCc2ccco2)cc2c(=O)n3ccccc3nc21	0	0	0	0	0	0	-
CCOc1ccc(C(=O)OCC2CCC[N+]3(C)CCCCC23)cc1 (centres undefined)	-	-	0	-	0	-	-
Cc1ccc(S(=O)(=O)N2c3ccccc3OCC2C(C)(C)C)cc1 (centres undefined)	0	0	0	0	88.5	0	+
COc1cc(C2Oc3cc(C4Oc5cc(O)cc(O)c5C(=O)C4O)ccc3OC2CO)ccc1O (centres undefined)	0	0	0	0	80.1	0	0
C=CCN1C(=O)N(/C=C/C)c2cccc3cccc1c23	0	0	0	0	68.2	0	+
CCOC(=O)c1c(CSc2ccccc2)n(C)c2cc(Br)c(O)c(CN(C)C)c12	0	0	0	-	0	-	-
Cc1ccc2c(c1)N(S(=O)(=O)c1ccc(F)cc1)C(C(C)(C)C)CO2 (centres undefined)	0	0	0	0	77.2	0	+
CCC(C)(C(=O)NC1CCCC1)N(CC1CCCO1)C(=O)c1ccc2c(c1)OCO2 (centres undefined)	0	0	0	0	0	0	-
CC(=O)CSc1nc(-c2cccs2)c(C#N)c(=O)[nH]1	0	0	0	0	67.6	-	0
CCOC(=O)c1cnc(SC)nc1Sc1ccccc1Cl	0	0	0	0	73.3	0	0
Cc1ccc(NC(=O)c2ccc(F)cc2F)cc1	-	-	0	-	-	-	-
Cc1ccc2cc(CN(CCN(C)C)C(=S)Nc3cccc(Cl)c3)c(=O)[nH]c2c1	-	-	0	-	0	-	-
CN(C)CCCn1c(=S)[nH]c2ccccc2c1=O	0	0	0	0	0	-	-
C/C=C/Cn1c(NC)nc2c1c(=O)[nH]c(=O)n2C	-	-	0	-	0	-	-
CCOC(=O)c1cc(CC)sc1NC(=O)c1ccc2c(c1)OCCO2	0	0	0	0	69.2	0	+
Cc1ccc(OCC(=O)NNC(=O)C2CCN(c3ncccn3)CC2)cc1	0	0	0	0	64.9!	0	0
CSc1nc(Sc2ccccc2Cl)c2ccccc2n1	0	0	0	0	66.8	0	0
CN(C)S(=O)(=O)c1ccc(N2CCCC2)c(C(=O)Nc2nc3ccccc3s2)c1	0	0	0	0	0	0	-
CCOP(=O)(OCC)c1nc(-c2cccc3ccccc23)oc1N1CCCCC1	0	0	0	0	68.7	-	+
CSc1ccc(Cl)c(C(=O)NCCOc2ccccc2)c1	0	0	0	0	0	0	-
Cc1ccc(NC(=O)/C=C/c2cccc(C(F)(F)F)c2)cc1	0	0	0	0	0	0	-
O=C(OCC(=O)N1N=C(c2ccc(Cl)cc2)CC1c1ccco1)c1ccco1 (centres undefined)	0	0	0	0	68.5	-	0
